Test results reported in ChEMBL document CHEMBL2062435, “Synthesis and in vitro antibacterial activity of gemifloxacin derivatives containing a substituted benzyloxime moiety” (2012).
In brackets after ≈: the same amount, converted by molar mass.

Key:
Assay type in all cases: functional
Escherichia coli [1] = experiment: Antimicrobial activity against extended spectrum beta-lactamases-producing Escherichia coli 10-3 after 18-24 hrs by two-fold serial dilution method
In short: (§1)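 Agar-medium twofold serial dilution against Gram-positive and Gram-negative strains; MIC taken as the lowest compound concentration giving complete inhibition of bacterial growth after incubation at 35 °C for 18-24 h.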

Escherichia coli [2] = experiment: Antimicrobial activity against extended spectrum beta-lactamases-producing Escherichia coli 10-4 after 18-24 hrs by two-fold serial dilution method; in short: as §1
Klebsiella pneumoniae [3] = experiment: Antimicrobial activity against extended spectrum beta-lactamases-producing Klebsiella pneumoniae 10-2 after 18-24 hrs by two-fold serial dilution method; in short: as §1
Klebsiella pneumoniae [4] = experiment: Antimicrobial activity against Klebsiella pneumoniae 10-4 after 18-24 hrs by two-fold serial dilution method; in short: as §1
Staphylococcus aureus [5] = experiment: Antimicrobial activity against extended spectrum beta-lactamases-producing methicillin-sensitive Staphylococcus aureus 10-14 after 18-24 hrs by two-fold serial dilution method; in short: as §1
[6] = system: Staphylococcus epidermidis; experiment: Antimicrobial activity against extended spectrum beta-lactamases-producing methicillin-sensitive Staphylococcus epidermidis 10-13 after 18-24 hrs by two-fold serial dilution method; in short: as §1
Staphylococcus aureus [7] = experiment: Antimicrobial activity against extended spectrum beta-lactamases-producing methicillin-resistant Staphylococcus aureus 10-11 after 18-24 hrs by two-fold serial dilution method
In short: (§2)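 Agar twofold serial dilution MIC against clinical isolates. MIC was taken as the lowest concentration giving complete inhibition of bacterial growth after incubation at 35 °C for 18-24 h.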

Klebsiella pneumoniae [8] = experiment: Antimicrobial activity against Klebsiella pneumoniae 10-3 after 18-24 hrs by two-fold serial dilution method; in short: as §1
[9] = system: Staphylococcus epidermidis; experiment: Antimicrobial activity against extended spectrum beta-lactamases-producing methicillin-resistant Staphylococcus epidermidis 10-10 after 18-24 hrs by two-fold serial dilution method; in short: as §2
Pseudomonas aeruginosa [10] = experiment: Antimicrobial activity against extended spectrum beta-lactamases-producing Pseudomonas aeruginosa 10-20 after 18-24 hrs by two-fold serial dilution method; in short: as §1
Escherichia coli [11] = experiment: Antimicrobial activity against Escherichia coli 10-3 after 18-24 hrs by two-fold serial dilution method; in short: as §1
Klebsiella pneumoniae [12] = experiment: Antimicrobial activity against extended spectrum beta-lactamases-producing Klebsiella pneumoniae 10-1 after 18-24 hrs by two-fold serial dilution method; in short: as §1
Streptococcus pneumoniae [13] = experiment: Antimicrobial activity against extended spectrum beta-lactamases-producing Streptococcus pneumoniae 10-1 after 18-24 hrs by two-fold serial dilution method; in short: as §1
Escherichia coli [14] = experiment: Antimicrobial activity against Escherichia coli 10-1 after 18-24 hrs by two-fold serial dilution method; in short: as §1
[15] = system: Staphylococcus epidermidis; experiment: Antimicrobial activity against methicillin-resistant Staphylococcus epidermidis clinical isolate after 18-24 hrs by two-fold serial dilution method
Enterococcus faecalis [16] = experiment: Antimicrobial activity against Enterococcus faecalis 10-7 after 18-24 hrs by two-fold serial dilution method; in short: as §1
Enterococcus faecalis [17] = experiment: Antimicrobial activity against Enterococcus faecalis 10-5 after 18-24 hrs by two-fold serial dilution method; in short: as §1
Pseudomonas aeruginosa [18] = experiment: Antimicrobial activity against extended spectrum beta-lactamases-producing Pseudomonas aeruginosa 10-15 after 18-24 hrs by two-fold serial dilution method; in short: as §1
Staphylococcus aureus [19] = experiment: Antimicrobial activity against extended spectrum beta-lactamases-producing methicillin-sensitive Staphylococcus aureus 10-13 after 18-24 hrs by two-fold serial dilution method; in short: as §1
Pseudomonas aeruginosa [20] = experiment: Antimicrobial activity against extended spectrum beta-lactamases-producing Pseudomonas aeruginosa 10-9 after 18-24 hrs by two-fold serial dilution method; in short: as §1
Pseudomonas aeruginosa [21] = experiment: Antimicrobial activity against extended spectrum beta-lactamases-producing Pseudomonas aeruginosa 10-18 after 18-24 hrs by two-fold serial dilution method; in short: as §1
Klebsiella pneumoniae [22] = experiment: Antimicrobial activity against Klebsiella pneumoniae 10-2 after 18-24 hrs by two-fold serial dilution method; in short: as §1
Enterococcus faecium [23] = experiment: Antimicrobial activity against Enterococcus faecium 10-9 after 18-24 hrs by two-fold serial dilution method; in short: as §1
Klebsiella pneumoniae [24] = experiment: Antimicrobial activity against extended spectrum beta-lactamases-producing Klebsiella pneumoniae 10-3 after 18-24 hrs by two-fold serial dilution method; in short: as §1
Enterococcus faecium [25] = experiment: Antimicrobial activity against Enterococcus faecium 10-5 after 18-24 hrs by two-fold serial dilution method; in short: as §1
Staphylococcus aureus [26] = experiment: Antimicrobial activity against extended spectrum beta-lactamases-producing methicillin-resistant Staphylococcus aureus 10-15 after 18-24 hrs by two-fold serial dilution method; in short: as §2
Staphylococcus aureus [27] = experiment: Antimicrobial activity against Staphylococcus aureus ATCC […] after 18-24 hrs by two-fold serial dilution method; in short: as §1
[28] = system: Staphylococcus epidermidis; experiment: Antimicrobial activity against extended spectrum beta-lactamases-producing methicillin-resistant Staphylococcus epidermidis 10-13 after 18-24 hrs by two-fold serial dilution method; in short: as §2
[29] = system: Staphylococcus epidermidis; experiment: Antimicrobial activity against extended spectrum beta-lactamases-producing methicillin-sensitive Staphylococcus epidermidis 10-15 after 18-24 hrs by two-fold serial dilution method; in short: as §1
[30] = system: Staphylococcus epidermidis; experiment: Antimicrobial activity against extended spectrum beta-lactamases-producing methicillin-sensitive Staphylococcus epidermidis 10-11 after 18-24 hrs by two-fold serial dilution method; in short: as §1
Escherichia coli [31] = experiment: Antimicrobial activity against Escherichia coli ATCC 25922 after 18-24 hrs by two-fold serial dilution method; in short: as §1
Enterococcus faecalis [32] = experiment: Antimicrobial activity against Enterococcus faecalis 10-6 after 18-24 hrs by two-fold serial dilution method; in short: as §1
Escherichia coli [33] = experiment: Antimicrobial activity against Escherichia coli 10-2 after 18-24 hrs by two-fold serial dilution method; in short: as §1
Streptococcus pneumoniae [34] = experiment: Antimicrobial activity against extended spectrum beta-lactamases-producing Streptococcus pneumoniae 10-4 after 18-24 hrs by two-fold serial dilution method; in short: as §1
Pseudomonas aeruginosa [35] = experiment: Antimicrobial activity against Pseudomonas aeruginosa 10-12 after 18-24 hrs by two-fold serial dilution method; in short: as §1
Staphylococcus aureus [36] = experiment: Antimicrobial activity against methicillin-resistant Staphylococcus aureus clinical isolate after 18-24 hrs by two-fold serial dilution method; in short: as §2
Pseudomonas aeruginosa [37] = experiment: Antimicrobial activity against extended spectrum beta-lactamases-producing Pseudomonas aeruginosa 10-5 after 18-24 hrs by two-fold serial dilution method; in short: as §1
Escherichia coli [38] = experiment: Antimicrobial activity against extended spectrum beta-lactamases-producing Escherichia coli 10-2 after 18-24 hrs by two-fold serial dilution method; in short: as §1

| SMILES | MIC (Escherichia coli [1]) [µg/mL] | MIC (Escherichia coli [2]) [µg/mL] | MIC (Klebsiella pneumoniae [3]) [µg/mL] | MIC (Klebsiella pneumoniae [4]) [µg/mL] | MIC (Staphylococcus aureus [5]) [µg/mL] | MIC [6] [µg/mL] | MIC (Staphylococcus aureus [7]) [µg/mL] | MIC (Klebsiella pneumoniae [8]) [µg/mL] | MIC [9] [µg/mL] | MIC (Pseudomonas aeruginosa [10]) [µg/mL] | MIC (Escherichia coli [11]) [µg/mL] | MIC (Klebsiella pneumoniae [12]) [µg/mL] | MIC (Streptococcus pneumoniae [13]) [µg/mL] | MIC (Escherichia coli [14]) [µg/mL] | MIC (Enterococcus faecalis [16]) [µg/mL] | MIC (Enterococcus faecalis [17]) [µg/mL] | MIC (Pseudomonas aeruginosa [18]) [µg/mL] | MIC (Staphylococcus aureus [19]) [µg/mL] | MIC (Pseudomonas aeruginosa [20]) [µg/mL] | MIC (Pseudomonas aeruginosa [21]) [µg/mL] | further results |
| --- | --- | --- | --- | --- | --- | --- | --- | --- | --- | --- | --- | --- | --- | --- | --- | --- | --- | --- | --- | --- | --- |
| CO/N=C1\CN(c2nc3c(cc2F)c(=O)c(C(=O)O)cn3C2CC2)CC1CN (centres undefined) [GEMIFLOXACIN] | 2 (≈ 5.14 µM) | 8 (≈ 20.5 µM) | 16 (≈ 41.1 µM) | 32 (≈ 82.2 µM) | 0.06 (≈ 0.154 µM) | 1 (≈ 2.57 µM) | 4 (≈ 10.3 µM) | 8 (≈ 20.5 µM) | 2 (≈ 5.14 µM) | 0.5 (≈ 1.28 µM) | 0.5 (≈ 1.28 µM) | 16 (≈ 41.1 µM) | 2 (≈ 5.14 µM) | 8 (≈ 20.5 µM) | 2 (≈ 5.14 µM) | 1 (≈ 2.57 µM) | 1 (≈ 2.57 µM) | 0.25 (≈ 0.642 µM) | 0.5 (≈ 1.28 µM) | 2 (≈ 5.14 µM) | MIC50 [15]: 0.25 µg/mL (≈ 0.642 µM); MIC90 [15]: 8 µg/mL (≈ 20.5 µM); MIC (Klebsiella pneumoniae [22]): 0.5 µg/mL (≈ 1.28 µM); MIC (Enterococcus faecium [23]): 8 µg/mL (≈ 20.5 µM); MIC (Klebsiella pneumoniae [24]): 16 µg/mL (≈ 41.1 µM); MIC (Enterococcus faecium [25]): 8 µg/mL (≈ 20.5 µM); MIC (Staphylococcus aureus [26]): 1 µg/mL (≈ 2.57 µM); MIC (Staphylococcus aureus [27]): 0.06 µg/mL (≈ 0.154 µM); MIC [28]: 0.5 µg/mL (≈ 1.28 µM); MIC [29]: 16 µg/mL (≈ 41.1 µM); MIC [30]: 16 µg/mL (≈ 41.1 µM); MIC (Escherichia coli [31]): 0.03 µg/mL (≈ 0.077 µM); MIC (Enterococcus faecalis [32]): 8 µg/mL (≈ 20.5 µM); MIC (Escherichia coli [33]): 0.5 µg/mL (≈ 1.28 µM); MIC (Streptococcus pneumoniae [34]): 2 µg/mL (≈ 5.14 µM); MIC (Pseudomonas aeruginosa [35]): 0.03 µg/mL (≈ 0.077 µM); MIC50 (Staphylococcus aureus [36]): 2 µg/mL (≈ 5.14 µM); MIC90 (Staphylococcus aureus [36]): 8 µg/mL (≈ 20.5 µM); MIC (Pseudomonas aeruginosa [37]): 0.5 µg/mL (≈ 1.28 µM); MIC (Escherichia coli [38]): 16 µg/mL (≈ 41.1 µM) |
| COc1cccc(CO/N=C2\CN(c3nc4c(cc3F)c(=O)c(C(=O)O)cn4C3CC3)CC2CN)c1OC.CS(=O)(=O)O (racemic) | 32 | 2 | > 128 | > 128 | 0.06 | 0.06 | 1 | 2 | 0.5 | 8 | 16 | > 128 | 0.125 | > 128 | 1 | 0.25 | 8 | 0.03 | 4 | 4 | MIC (Klebsiella pneumoniae [22]): 128 µg/mL; MIC (Enterococcus faecium [23]): 4 µg/mL; MIC (Klebsiella pneumoniae [24]): > 128 µg/mL; MIC (Enterococcus faecium [25]): 4 µg/mL; MIC (Staphylococcus aureus [26]): 4 µg/mL; MIC (Staphylococcus aureus [27]): 0.015 µg/mL; MIC [28]: 0.25 µg/mL; MIC [29]: 4 µg/mL; MIC [30]: 0.25 µg/mL; MIC (Escherichia coli [31]): 0.125 µg/mL; MIC (Enterococcus faecalis [32]): 4 µg/mL; MIC (Escherichia coli [33]): 16 µg/mL; MIC (Streptococcus pneumoniae [34]): 0.06 µg/mL; MIC (Pseudomonas aeruginosa [35]): 8 µg/mL; MIC50 (Staphylococcus aureus [36]): 1 µg/mL; MIC90 (Staphylococcus aureus [36]): 4 µg/mL; MIC (Pseudomonas aeruginosa [37]): 4 µg/mL; MIC (Escherichia coli [38]): > 128 µg/mL |
| COc1ccc(CO/N=C2\CN(c3nc4c(cc3F)c(=O)c(C(=O)O)cn4C3CC3)CC2CN)c(Cl)c1OC.CS(=O)(=O)O (racemic) | > 128 | 4 | > 128 | > 128 | 0.015 | 0.03 | 1 | 8 | 0.5 | 16 | 16 | > 128 | 0.5 | > 128 | 2 | 0.25 | 32 | 0.015 | 8 | 16 | MIC (Klebsiella pneumoniae [22]): > 128 µg/mL; MIC (Enterococcus faecium [23]): 4 µg/mL; MIC (Klebsiella pneumoniae [24]): > 128 µg/mL; MIC (Enterococcus faecium [25]): 4 µg/mL; MIC (Staphylococcus aureus [26]): 0.25 µg/mL; MIC (Staphylococcus aureus [27]): 0.008 µg/mL; MIC [28]: 0.5 µg/mL; MIC [29]: 1 µg/mL; MIC [30]: 0.25 µg/mL; MIC (Escherichia coli [31]): 0.25 µg/mL; MIC (Enterococcus faecalis [32]): 4 µg/mL; MIC (Escherichia coli [33]): 32 µg/mL; MIC (Streptococcus pneumoniae [34]): 0.06 µg/mL; MIC (Pseudomonas aeruginosa [35]): 16 µg/mL; MIC (Pseudomonas aeruginosa [37]): 16 µg/mL; MIC (Escherichia coli [38]): > 128 µg/mL |
